Bioassay records from PubChem.
STK33 inh – inhibitors of purified STK33 kinase, primary screen, biochemical, ADP-Glo luminescence, homogeneous, cell-free; AID 2661, 2010; Serine/threonine-protein kinase 33 (Homo sapiens), Q9BYT3; 320,000 compounds, 0.073% hits; inhibition, % at 10 µM; MBP phosphorylation;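 active means inhibition at or above 25%, using the most active replicate where run in duplicate; inactive means inhibition below 25%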
MEKK2wt PB1 HTS – modulators of MEK5 binding to wildtype MEKK2, primary screen, biochemical, multiplex bead flow cytometry, Alexa488-MEK5; Mitogen-activated protein kinase kinase kinase 2 (Homo sapiens), Q9Y2U5; Alexa488-MEK5 binding to MEKK2 WT; actives lie on both sides; binding response (% of control), % at 10 µM; 290,000 compounds, 1.1% hits; in the data active means binding response below about 67% or above about 130%
GSK3beta inhib – human GSK3beta kinase inhibitors, primary screen, biochemical, cell-free homogeneous, HTS | GST-GSK3beta kinase, ADP-Glo luminescence, 60 min; stronger effect = lower value | activity score (negative = inhibition), % at 10 µM | 300,000 compounds, 0.038% hits | AID 2097, 2009;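 active means more than half of replicate wells score below -50%, meaning over 50% inhibition versus plate controls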
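Assay system: GST-fused GSK3beta enzyme, cell-free / Medium: Tris pH 7.5 buffer with MgCl2, DTT, BSA, heparin / Also added: peptide substrate plus 25 µM ATP (final) / Compound: 10 µM single point / Timing: kinase reaction with compound 60 min at room temperature / Detection: ADP-Glo luminescence / Benchmarks: DMSO neutral wells and GW8510 at 20 µM as positive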
MEKK3 PB1 HTS – modulators of MEKK3-MEK5 PB1 binding, primary screen, biochemical, wildtype MEKK3, multiplex bead flow cytometry, Alexa488-MEK5; 290,000 compounds, 1.4% hits; bead-based flow cytometry, Alexa488-MEK5 binding to MEKK3; actives lie on both sides; 0 = blocked by unlabeled MEK5, 100 = vehicle; binding response (% of control), % at 10 µM;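 active means binding response more than 3 SD above or below the average of its plate-row segment, actives on both sides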;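 further: Alexa488 bead fluorescence after subtracting the streptavidin-only scavenger bead signal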
MEKK2 mut-MEK5 – MEK5 binding signal on mutant MEKK2 PB1, primary screen, biochemical, multiplex bead flow cytometry, Alexa488-MEK5; Alexa488-MEK5 binding to MEKK2 mutant; percent response, % at 10 µM; 290,000 compounds, 0.35% hits; AID 1530, 2009; in the data active means percent response above about 24%, passing the limit was not always enough
GSK3 alpha inh – blockers of GSK3A enzyme activity – biochemical, luminescence, cell-free homogeneous, HTS, primary screen; inhibition, % at 10 µM; Glycogen synthase kinase-3 alpha (Homo sapiens), P49840; GSK-3 alpha kinase, ADP-Glo luminescence, 60 min; 320,000 compounds, 0.1% hits;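 active means more than half of replicates show inhibition above 20%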;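 further: GST-tagged GSK-3 alpha with peptide substrate and 25 µM ATP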
Target sequence (P49840 whole entry, looked up): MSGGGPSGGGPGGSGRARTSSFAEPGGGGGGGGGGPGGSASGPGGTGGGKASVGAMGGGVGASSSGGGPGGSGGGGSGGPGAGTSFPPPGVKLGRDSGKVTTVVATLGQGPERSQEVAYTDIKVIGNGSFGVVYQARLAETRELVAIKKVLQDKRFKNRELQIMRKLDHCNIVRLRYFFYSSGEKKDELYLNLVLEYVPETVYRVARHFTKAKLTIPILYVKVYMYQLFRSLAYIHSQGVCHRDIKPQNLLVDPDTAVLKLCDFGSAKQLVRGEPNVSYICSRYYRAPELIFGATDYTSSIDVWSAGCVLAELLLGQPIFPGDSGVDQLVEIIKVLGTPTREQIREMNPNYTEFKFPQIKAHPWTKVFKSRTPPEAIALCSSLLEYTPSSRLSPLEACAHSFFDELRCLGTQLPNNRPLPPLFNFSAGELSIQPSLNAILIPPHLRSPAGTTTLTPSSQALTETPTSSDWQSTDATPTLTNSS
MEKK2wt confirm – modulators of MEK5 binding to wildtype MEKK2, confirmation, biochemical, single concentration, multiplex bead flow cytometry. shares compounds with MEKK3 PB1 HTS. Alexa488-MEK5 binding to MEKK2 WT; actives lie on both sides. binding response (% of control), % at 10 µM. 5,900 compounds, 2.4% hits. AID 1892, 2009; in the data active means binding response below about 16% or above about 210%; inactive means in between
MEKK2mut confirm – mutant MEKK2 PB1-MEK5 binding signal retest – biochemical, single concentration, multiplex bead flow cytometry, confirmation | 5,900 compounds, 2% hits | Alexa488-MEK5 binding to MEKK2 mutant | percent response, % at 10 µM | shares compounds with MEKK3 PB1 HTS; in the data active means percent response mostly above about 71%, no sharp cut-off; inactive means mostly below about 38%;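 further: higher means compound restores mutant binding toward wildtype level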
MEKK3-MEK5 inh – MEKK3 wild-type PB1 binding to MEK5, inhibitors, confirmation, biochemical, bead multiplex flow cytometry, single concentration, wildtype; shares compounds with MEKK3 PB1 HTS; Alexa488-MEK5 binding to MEKK3; stronger effect = lower value; binding response (% of control), % at 10 µM; 5,900 compounds, 1.8% hits;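 active means binding response below 72% of control, or above a set upper limit, though filed actives all read lower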
Large screens that a line does not name were inactive (follow-up assays come after a bar, where shown); [ ] = remark or other dose. Hits are enriched below; roughly 2.1% of the tested compounds scored in any of these assays.

CCCNC(=O)c1c(N)n(CC2CCCO2)c2nc3ccccc3nc12 (stereo not given)	MEKK3 PB1 HTS 123 | MEKK2wt confirm inactive | MEKK2mut confirm inactive | MEKK3-MEK5 inh inactive
COc1ccc2c3c([nH]c2c1)C(C)=NCC3	MEKK2wt PB1 HTS 29[inhibitor] | MEKK2wt confirm inactive | MEKK2mut confirm inactive | MEKK3-MEK5 inh inactive
CCOc1c(Cl)cc(CNCCc2c[nH]c3ccccc23)cc1OC	MEKK2wt PB1 HTS 156 | MEKK2wt confirm inactive | MEKK2mut confirm inactive | MEKK3-MEK5 inh inactive
COc1ccc2[nH]cc(C3=CCNCC3)c2c1	MEKK2wt PB1 HTS 182, MEKK2 mut-MEK5 174 | MEKK2wt confirm inactive | MEKK2mut confirm inactive | MEKK3-MEK5 inh inactive
CC1=NCCc2c1[nH]c1cc(O)ccc21	none (no result: MEKK2wt PB1 HTS, GSK3beta inhib, MEKK3 PB1 HTS, MEKK2 mut-MEK5)
CC[n+]1c(/C=C/N(C)c2ccccc2)sc2ccc(Cl)cc21	MEKK2wt PB1 HTS 54[inhibitor], GSK3beta inhib -53 | MEKK2wt confirm inactive | MEKK2mut confirm inactive | MEKK3-MEK5 inh inactive
COc1cc(C)c(CNCCc2c[nH]c3ccccc23)cc1C	MEKK2 mut-MEK5 26 | MEKK2wt confirm inactive | MEKK2mut confirm inactive | MEKK3-MEK5 inh 69
OC(c1ccccc1)(c1ccccc1)C1CCNCC1	MEKK2wt PB1 HTS 136 | MEKK2wt confirm inactive | MEKK2mut confirm inactive | MEKK3-MEK5 inh inactive
CC(C)OCCCNC(=O)c1c(N)n(CC2CCCO2)c2nc3ccccc3nc12 (stereo not given)	none
Cn1c(CN2CCN(C(=O)COc3ccccc3)CC2)nc2cc([N+](=O)[O-])ccc21	MEKK3 PB1 HTS 152 | MEKK2wt confirm inactive | MEKK2mut confirm inactive | MEKK3-MEK5 inh inactive
COC(=O)C1=C(c2c(C)noc2C)C[C@@H]2CC[C@H]1N2C(=O)N1CCCCC1	none (no result: MEKK2wt PB1 HTS, GSK3beta inhib, MEKK3 PB1 HTS, MEKK2 mut-MEK5)
COc1ccc2[nH]cc(CCN=C(N)N)c2c1	none
C1CCC(NC2CCCCC2)CC1	none (no result: MEKK2wt PB1 HTS, GSK3beta inhib, MEKK3 PB1 HTS, MEKK2 mut-MEK5)
CN[C@@H]1C[C@@H](c2ccc(Cl)c(Cl)c2)c2ccccc21	MEKK2wt PB1 HTS 142 | MEKK2wt confirm inactive | MEKK2mut confirm inactive | MEKK3-MEK5 inh inactive
Cc1cc(C=C(C#N)C#N)ccc1N1CCCC1	MEKK2wt PB1 HTS 63[inhibitor] | MEKK2wt confirm inactive | MEKK2mut confirm inactive | MEKK3-MEK5 inh inactive
OC(c1ccccc1)(c1ccccc1)C1CN2CCC1CC2 (stereo not given)	none
CC1CCC(C(=O)NC(C(=O)N2CCC3(CC2)OCCO3)C(C)C)CC1 (stereo not given)	none
Cc1nc2sccc2c(=O)n1-c1ccccc1Cl	none
Cc1ccccc1-n1c(C)nc2sccc2c1=O	MEKK2wt PB1 HTS 3.0[inhibitor], MEKK3 PB1 HTS 2.0[inhibitor] | MEKK2wt confirm inactive | MEKK2mut confirm inactive | MEKK3-MEK5 inh inactive
NCCc1c[nH]c2ccccc12	MEKK2wt PB1 HTS 138 (no result: GSK3beta inhib) | MEKK2wt confirm inactive | MEKK2mut confirm inactive | MEKK3-MEK5 inh inactive
COc1ccc(CCNC2CCCCC2)cc1OC	none
